In brackets after ≈: the same amount, converted by molar mass. Activity calls are given as the source filed them. No cut-off for these calls is given here.
Tests used:
[1] = Prodrug activation in DMSO/PBS mixture assessed as formation of Dimethyl (4-(((2,4-Diaminopteridin-6-yl)methyl)(methyl)amino)-benzoyl)-L-glutamate at 50 uM after <3 hrs in presence of 0.5 mM H2O2 by RP-UPLC-MS method
Method in brief: (§1)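 50 µM prodrug in 30% DMSO/PBS pH 7.4 at 37 °C with diclofenac internal standard. Started with H2O2 at 0.5 mM final. Sampled 5 min to 4 h (some compounds to 48 h). RP-UPLC-UV at 306 nm. No-H2O2 control run in parallel. Triplicate.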

[2] = Prodrug activation in DMSO/PBS mixture assessed as formation of methotrexate at 50 uM after <3 hrs in presence of 0.5 mM H2O2 by RP-UPLC-MS method; method in brief: as §1
Mus musculus [3] = assay: Antiarthritic activity in collagen-induced DBA/1J mouse arthritis model assessed as reduction of macroscopic score at 9.7 mg/kg, ip administered daily for 2 weeks starting on day 27 post first immunization measured thrice per week during compound dosing relative to control; type: functional, organism-based
Method in brief: (§2)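 Male DBA/1J mice (8–9 wk, n = 8/group). Arthritis induced by intradermal tail-base immunization with 100 µg chicken type-II collagen in CFA on day −1, with a 50 µg boost on day 21. Daily i.p. dosing in 2% DMSO/PBS for 14 days from day 27. Blinded scoring three times weekly, 0–15 per limb (max 60). Vehicle group as control. Mann-Whitney test.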

[4] = Half life in SIF by RP-UPLC-UV method; type: physicochemical
Method in brief: (§3)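 SGF or SIF (SIF adjusted to pH 7.5) dosed from a 10 mM DMSO stock. Incubated at 37 °C and sampled at 0, 1, 2, 4 and 24 h. Run in triplicate.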

[5] = Half life in SGF by RP-UPLC-UV method; type: physicochemical; method in brief: as §3
MCF7 [6] = assay: Cytotoxicity against human MCF7 cells assessed as decrease in cell viability after 48 hrs by MTS assay; type: functional, cell-based
Method in brief: (§4)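 MCF-7 (DMEM) or NCI-H460 (RPMI), 10% FBS, seeded at 10^4 or 7×10^3 cells/well respectively and attached for 24 h. Exposed to serial compound concentrations for 48 h, then MTS read at 490 nm. DMSO ≤0.4% matched controls. Triplicate. IC50 by non-linear regression.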

[7] = Metabolic stability in mouse plasma at 20 uM after 8 hrs by RP-UPLC-UV method; type: ADME, cell-free; conditions: read-out: Stability
Method in brief: (§5)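 Reconstituted lyophilized human or mouse plasma mixed about 1:1 with PBS and pre-warmed to 37 °C. Compound added to 20 µM final. […] Procaine (human) and diltiazem (mouse) as controls.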

[8] = Intrinsic clearance in human liver microsomes at 10 uM after 5 to 60 mins by RP-UPLC-UV method; type: ADME, microsome; conditions: read-out: CLH
Method in brief: (§6)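 Pooled male liver microsomes (human, or CD-1 mouse) in PBS at 37 °C with 10 µM compound. Reaction started with NADPH. Aliquots taken 0–60 min (mouse also 120 and 240 min) and quenched with cold MeCN/diclofenac. Read by RP-UPLC-UV, ln[C] vs time, first order. No-NADPH control run; verapamil (human) or diphenhydramine (mouse) as reference.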

[9] = Metabolic stability in human plasma at 20 uM after 24 hrs by RP-UPLC-UV method; type: ADME, cell-free; conditions: read-out: Stability; method in brief: as §5
[10] = Half life in PBS/DMSO mixture at pH 7.4 by RP-UPLC-UV method; type: physicochemical
Mus musculus [11] = assay: Toxicity in collagen-induced DBA/1J mouse arthritis model assessed as decrease in body weight at 9.7 mg/kg, ip administered daily for 2 weeks starting on day 27 post first immunization measured thrice per week during compound dosing; type: organism-based; conditions: in vivo, 336 h
Method in brief: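 CIA in male DBA/1J mice (8–9 wk, n = 8/group) from chicken type-II collagen/CFA immunization (day −1, boost day 21). Daily i.p. dosing in 2% DMSO/PBS for 14 days starting day 27. Body weight recorded three times weekly as a general-health indicator, compared with vehicle. Data are mean ± SEM.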

MCF7 [12] = assay: Cytotoxicity against human MCF7 cells assessed as decrease in cell viability preincubated with H2O2 for 24 hrs followed by cell addition measured after 48 hrs by MTS assay; type: functional, cell-based
Method in brief: (§7)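 Compound pre-activated at 125 µM with 1.25 mM H2O2 in DMSO:PBS 1:1, 24 h at 21 °C. Then added to MCF-7 or NCI-H460 cells (24 h attached) for 48 h. Final H2O2 <10 µM. MTS read at 490 nm. Triplicate. IC50 by non-linear regression.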

[13] = Half life in human plasma at 20 uM by RP-UPLC-UV method; type: ADME, cell-free; method in brief: as §5
[14] = Intrinsic clearance in CD1 mouse liver microsomes at 10 uM after 5 to 240 mins by RP-UPLC-UV method; type: ADME, microsome; conditions: read-out: CLH; method in brief: as §6
[15] = Half life in mouse plasma at 20 uM by RP-UPLC-UV method; type: ADME, cell-free; method in brief: as §5
[16] = Chemical stability in PBS/DMSO mixture at pH 7.4 after 24 hrs by RP-UPLC-UV method; type: physicochemical; conditions: read-out: Stability
[17] = Prodrug activation in DMSO/PBS mixture assessed as formation of methotrexate at 100 uM after 24 hrs in presence of 0.25 to 10 mM H2O2 by RP-UPLC-MS method
Method in brief: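 Prodrug from 1 mM DMSO stock in PBS pH 7.4 with diclofenac internal standard. Started with H2O2 solutions of 10, 5, 1, 0.5 or 0.25 mM (stock concentrations). Incubated at 37 °C and sampled 5 min to 24 h (48 h for some). RP-UPLC-UV at 306 nm. PBS-only control run. Triplicate.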

Mus musculus [18] = assay: Antiarthritic activity in collagen-induced DBA/1J mouse arthritis model assessed as decrease in incidence of arthritis at 9.7 mg/kg, ip administered daily for 2 weeks starting on day 27 post first immunization measured thrice per week during compound dosing relative to control; type: functional, organism-based; method in brief: as §2
NCI-H460 [19] = assay: Cytotoxicity against human NCI-H460 cells assessed as decrease in cell viability preincubated with H2O2 for 24 hrs followed by cell addition measured after 48 hrs by MTS assay; type: functional, cell-based; method in brief: as §7
[20] = Kinetic solubility of the compound in DMSO/PBS mixture after 20 hrs by RP-UPLC-UV method; type: physicochemical
Method in brief: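 100 µM compound in 1% DMSO/PBS pH 7.4, shaken 20 h at 37 °C. Centrifuged to remove insoluble material; supernatant quantified by RP-UPLC-UV at 306 nm. Triplicate.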

NCI-H460 [21] = assay: Cytotoxicity against human NCI-H460 cells assessed as decrease in cell viability after 48 hrs by MTS assay; type: functional, cell-based; method in brief: as §4
[22] = Prodrug activation in DMSO/PBS mixture assessed as formation of (S)-dimethyl 2-(4-((2,4-diaminopteridin-6-yl)methylamino)benzamido)pentanedioate at 50 uM after 2 hrs in presence of 0.5 mM H2O2 by RP-UPLC-MS method
[23] = Prodrug activation in DMSO/PBS mixture assessed as formation of (S)-dimethyl 2-(4-(((2,4-diaminopteridin-6-yl)methyl)(4-hydroxybenzyl)amino)benzamido)pentanedioate at 50 uM measured within 2 hrs in presence of 0.5 mM H2O2 by RP-UPLC-MS method; method in brief: as §1
[24] = Prodrug activation in DMSO/PBS mixture assessed as formation of aminopterin at 50 uM measured within 2 hrs in presence of 0.5 mM H2O2 by RP-UPLC-MS method; method in brief: as §1
[25] = Prodrug activation in DMSO/PBS mixture assessed as formation of (S)-dimethyl 2-(4-((2,4-diaminopteridin-6-yl)methylamino)benzamido)pentanedioate at 50 uM measured within 2 hrs in presence of 0.5 mM H2O2 by RP-UPLC-MS method; method in brief: as §1

## COC(=O)CC[C@H](NC(=O)c1ccc(N(C)Cc2cnc3nc(N)nc(NC(=O)OCc4ccc(B(O)O)c(C)c4)c3n2)cc1)C(=O)OC
[1]
  Drug metabolism: > 95%

## CN(Cc1cnc2nc(N)nc(NC(=O)OCc3ccc(B(O)O)cc3)c2n1)c1ccc(C(=O)N[C@@H](CCC(=O)O)C(=O)O)cc1
[2]
  Drug metabolism: Metabolite detected
Mus musculus [3]
  Activity: Active
[4]
  half-life: 239 h
[5]
  half-life: 8 h
MCF7 [6]
  Activity: inactive
[7]
  remaining at 8 h, 20 µM: 62%
[8]
  microsomal CLint at 10 µM: 2.2 µL/min/mg
[9]
  remaining at 24 h, 20 µM: 70%
[10]
  half-life: 238 h
Mus musculus [11]
  Activity: Non-Toxic
MCF7 [12]
  Activity: Active
[13]
  half-life at 20 µM: 70 h
[14]
  microsomal CLint at 10 µM: 6.4 µL/min/mg
[15]
  half-life at 20 µM: 17 h
[16]
  remaining at 24 h: > 90%
[17]
  Drug metabolism: Metabolite detected
Mus musculus [18]
  Activity: Active
NCI-H460 [19]
  Activity: Active
[20]; read-out: Kinetic_solubility
  solubility kinetic at 20 h: 87 µM (≈ 55 µg/mL)
NCI-H460 [21]
  Activity: inactive

## COC(=O)CC[C@H](NC(=O)c1ccc(N(Cc2ccc(B(O)O)cc2)Cc2cnc3nc(N)nc(N)c3n2)cc1)C(=O)OC
[22]
  Drug metabolism: Metabolite detected
[23]
  Drug metabolism: Metabolite detected
[24]
  Drug metabolism: Metabolite not detected
[20]; read-out: Kinetic_solubility
  solubility kinetic at 20 h: 4.1 µM (≈ 2.47 µg/mL)
[25]
  Drug metabolism: Metabolite not detected

## COC(=O)CC[C@H](NC(=O)c1ccc(N(C)Cc2cnc3nc(N)nc(NC(=O)OCc4ccc(B(O)O)c(F)c4)c3n2)cc1)C(=O)OC
[1]
  Drug metabolism: > 95%
[20]
  solubility kinetic at 20 h: 4.6 µM (≈ 3.12 µg/mL)

— ChEMBL document CHEMBL4043304, “Synthesis and Evaluation of Hydrogen Peroxide Sensitive Prodrugs of Methotrexate and Aminopterin for the Treatment of Rheumatoid Arthritis” (J Med Chem, 2018)
